Assay [1] relates to Mus musculus. Briefly: Antiinflammatory activity in po dosed mouse plasma assessed as inhibition of LPS-induced TNFalpha production administered 1 hr before LPS challenge measured after 1 hr. The format is functional. The essentials:
(§1)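 Mice received compound orally in Cremophor RH 1 h before LPS challenge. Plasma TNF-α was measured 1 h after challenge. n = 8 per group; doses were 3 and 10 mg/kg.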

The test system of assay [2] is Mus musculus. Briefly: Antiinflammatory activity in mouse plasma assessed as inhibition of LPS-induced TNFalpha production at 10 mg/kg, po administered 1 hr before LPS challenge measured after 1 hr. Format: functional. The essentials: as §1

On to `CC(C)(C[C@@](O)(Cc1cc2ccccc2[nH]1)C(F)(F)F)c1cc(Br)cc2c1OCC2`, for which, in the assay on Mus musculus [1], the ED50 is under 10 mg/kg. Moreover, the inhibition in vivo at 10 mg/kg in the assay on Mus musculus [2] came to 61%.
